The record followed here is ChEMBL document CHEMBL2346570, “Small-molecule inhibitors of cytokine-mediated STAT1 signal transduction in β-cells with improved aqueous solubility” (J Med Chem, 2013).

Series [1] can be described thus: Cytoprotective activity in rat INS-1E cells assessed as suppression of cytokine-induced caspase-3/7 activation after 48 hrs by luminescence assay. Type of series: functional, cell-based. Summed up: (§1)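 INS-1E β-cells exposed to a cytokine mixture (IFN-γ at 500 ng/mL; IL-1β and TNF-α lowered 20- and 10-fold from standard levels) with compound for 48 h; caspase-3/7 activation read as apoptosis. IC50 from dose-response in three replicates; maximum activity expressed as % rescue from cytokine-induced caspase-3/7 activation.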

The nature of series [2]: Cytoprotective activity in rat INS-1E cells assessed as suppression of cytokine-induced caspase-3/7 activation after 48 hrs by luminescence assay relative to control. In kind it is functional. A digest of the protocol:
as §1

The nature of series [3]: Thermodynamic solubility in PBS at pH 7.4 after 24 hrs by UPLC-MS analysis. In kind it is physicochemical. The settings on record: for solubility thermodynamic at 24 h: PBS, pH 7.4, read-out: Therm_solubility. Summed up: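 Thermodynamic solubility assay in phosphate buffered saline, pH 7.4.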
The subject of series [4] is INS-1E. The series is described as follows: Inhibition of IFNgamma-induced JAK1/JAK2 signaling in rat INS-1E cells assessed as STAT1 nuclear translocation at 10 uM after 30 mins by immunofluorescence assay. In kind it is cell-based. A digest of the protocol: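 IFN-γ-stimulated INS-1E β-cells, with or without compound, for 30 min; cells fixed and STAT1 subcellular (cytoplasm vs nucleus) localization monitored by immunofluorescence imaging.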

In series [5] the test system is INS-1E. Put plainly: Effect on total STAT1 level in rat INS-1E cells at 10 uM after 30 mins by Western blotting analysis. Type of series: functional, cell-based.
The subject of series [6] is INS-1E. The series is described as follows: Inhibition of JAK1/JAK2 in rat INS-1E cells assessed as inhibition of IFNgamma-induced STAT1 phosphorylation at Tyr701 and Ser727 at 10 uM after 30 mins by Western blotting analysis. Type of series: cell-based. Summed up: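 INS-1E β-cells treated with IFN-γ with or without compound for 30 min; STAT1 phosphorylation at Tyr701 and Ser727 assessed by Western blotting.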

Values after ≈ are worked out from the molar mass of the structure shown. Active and inactive are the calls of the source. No cut-off for these calls is given here.

Consider `C[C@@H]1CN([C@@H](C)CO)C(=O)c2cccc(NC(=O)N(C)c3cccc4ccccc34)c2O[C@H]1CN(C)S(=O)(=O)c1ccc2c(c1)OCCO2`, for which, in series [1], the IC50 was found to be 4.74 µM. Besides, the “%max” value in series [2] was 15%. For the same molecule, in series [3], the solubility thermodynamic at 24 h turned out to be 11.2 µM (≈ 7.71 µg/mL).
Regarding `C[C@@H]1CN([C@@H](C)CO)C(=O)c2cccc(NC(=O)Nc3ccnc4ccccc34)c2O[C@H]1CN(C)S(=O)(=O)c1ccc2c(c1)OCCO2`, the IC50 in series [1] was greater than 20 µM. Besides, the solubility thermodynamic at 24 h in series [3] stood at 30.3 µM (≈ 20.5 µg/mL).
Turning to `C[C@@H]1CN([C@@H](C)CO)C(=O)c2cccc(NC(=O)Nc3cccc4cccnc34)c2O[C@H]1CN(C)S(=O)(=O)c1ccc2c(c1)OCCO2`, in series [1], the IC50 was found to be 3.26 µM. The inhibition result with INS-1E [4] and in the series with INS-1E [6] was “Active” in each case. Further, the inhibition entry in the series on INS-1E [5] was “inactive”. For the same molecule, the “%max” value in series [2] stood at 69%. The solubility thermodynamic at 24 h in series [3] turned out to be 1.8 µM (≈ 1.22 µg/mL).
Regarding `C[C@@H]1CN([C@@H](C)CO)C(=O)c2cccc(NC(=O)Nc3cccc4ccccc34)c2O[C@H]1CN(C)S(=O)(=O)c1ccc2c(c1)OCCO2`, the IC50 in series [1] is 1.66 µM. The inhibition entry with INS-1E [4] and with INS-1E [6] was “Active” each time. In addition, the inhibition result in the series with INS-1E [5] was “inactive”. Moreover, the “%max” value in series [2] stood at 71%. Besides, the Therm_solubility in series [3] (buffer, pH 7.4, 24 h) was determined as 0.1 µM.
Take `C[C@@H]1CN([C@@H](C)CO)C(=O)c2cccc(NC(=O)Nc3cccc4cnccc34)c2O[C@H]1CN(C)S(=O)(=O)c1ccc2c(c1)OCCO2`: the IC50 in series [1] turned out to be 4.65 µM. The “%max” value in series [2] was 59%. For the same molecule, the solubility thermodynamic at 24 h in series [3] stood at 60.5 µM (≈ 40.9 µg/mL).
For `C[C@@H]1CN([C@@H](C)CO)C(=O)c2cccc(NC(=O)Nc3cncc4ccccc34)c2O[C@H]1CN(C)S(=O)(=O)c1ccc2c(c1)OCCO2`, in that order: 4.1 µM, 31% and 84.9 µM (≈ 57.4 µg/mL).
The corresponding values for `C[C@@H]1CN([C@@H](C)CO)C(=O)c2cccc(NC(=O)Nc3nccc4ccccc34)c2O[C@H]1CN(C)S(=O)(=O)c1ccc2c(c1)OCCO2` are 1.05 µM, 21% and 0.7 µM (≈ 0.473 µg/mL).
As for `C[C@@H]1CN([C@@H](C)CO)C(=O)c2cccc(NC(=O)Nc3cccc4ccncc34)c2O[C@H]1CN(C)S(=O)(=O)c1ccc2c(c1)OCCO2`, in series [3], the solubility thermodynamic at 24 h came to 101 µM (≈ 68.5 µg/mL).
`C[C@@H]1CN([C@@H](C)CO)C(=O)c2cccc(NC(=O)Nc3cccc4ncccc34)c2O[C@H]1CN(C)S(=O)(=O)c1ccc2c(c1)OCCO2`: in series [1], the IC50 came to 1.62 µM. In addition, the “%max” value in series [2] was determined as 41%. In series [3], the solubility thermodynamic at 24 h came out at 138 µM (≈ 93.6 µg/mL).
With `C[C@@H]1CN([C@@H](C)CO)C(=O)c2cccc(NC(=O)NCc3cccc4ccccc34)c2O[C@H]1CN(C)S(=O)(=O)c1ccc2c(c1)OCCO2`, the IC50 in series [1] is greater than 20 µM. The inhibition entry with INS-1E [4], in the series with INS-1E [5] and in the series with INS-1E [6] was “inactive” each time. Moreover, the solubility thermodynamic at 24 h in series [3] amounted to 0.1 µM (≈ 0.0689 µg/mL).
